Measurements taken from ChEMBL document CHEMBL2331476, “A novel semisynthetic flavonoid 7-O-galloyltaxifolin upregulates heme oxygenase-1 in RAW264.7 cells via MAPK/Nrf2 pathway” (J Med Chem, 2013).
Calls of active or inactive are those of the source. No cut-off for these calls is given here.

Columns and labels:
[1] = biological target: Mitogen-activated protein kinase 8 (Mus musculus) (UniProt Q91Y86); experiment: Activation of JNK1 in mouse RAW264.7 cells assessed as phosphorylation at Thr183/Tyr185 at 50 uM after 30 mins to 4 hrs by Western blotting analysis; assay type: cell-based; conditions: TDE = time-dependent effect
Mitogen-activated protein kinase 8 (Mus musculus), sequence (Q91Y86 whole entry): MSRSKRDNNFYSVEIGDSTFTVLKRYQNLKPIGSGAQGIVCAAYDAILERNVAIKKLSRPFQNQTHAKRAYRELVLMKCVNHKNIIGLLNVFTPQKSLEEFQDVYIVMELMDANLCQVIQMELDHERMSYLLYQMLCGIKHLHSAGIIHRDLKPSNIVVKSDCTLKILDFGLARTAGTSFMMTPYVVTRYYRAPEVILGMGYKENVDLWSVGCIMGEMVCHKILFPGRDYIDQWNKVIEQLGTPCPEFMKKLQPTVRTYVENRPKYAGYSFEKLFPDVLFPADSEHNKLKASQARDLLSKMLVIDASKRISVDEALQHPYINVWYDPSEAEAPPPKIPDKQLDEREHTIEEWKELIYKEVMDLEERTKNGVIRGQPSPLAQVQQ
In short: (§1)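 Serum-starved RAW264.7 cells exposed in serum-free medium for 30 min to 4 h; 5 μM anisomycin for 30 min as positive control. Whole-cell lysates (30 μg/lane) blotted for JNKs dually phosphorylated at Thr183/Tyr185 and total JNKs, chemiluminescent detection.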

[2] = biological target: T1, Nuclear factor erythroid 2-related factor 2 (Mus musculus) (UniProt Q60795); experiment: Activation of Nrf2 in mouse RAW264.7 cells assessed as upregulation of HO1 protein expression at 10 to 50 uM after 6 hrs by Western blotting analysis; assay type: cell-based
T1 sequence (whole entry): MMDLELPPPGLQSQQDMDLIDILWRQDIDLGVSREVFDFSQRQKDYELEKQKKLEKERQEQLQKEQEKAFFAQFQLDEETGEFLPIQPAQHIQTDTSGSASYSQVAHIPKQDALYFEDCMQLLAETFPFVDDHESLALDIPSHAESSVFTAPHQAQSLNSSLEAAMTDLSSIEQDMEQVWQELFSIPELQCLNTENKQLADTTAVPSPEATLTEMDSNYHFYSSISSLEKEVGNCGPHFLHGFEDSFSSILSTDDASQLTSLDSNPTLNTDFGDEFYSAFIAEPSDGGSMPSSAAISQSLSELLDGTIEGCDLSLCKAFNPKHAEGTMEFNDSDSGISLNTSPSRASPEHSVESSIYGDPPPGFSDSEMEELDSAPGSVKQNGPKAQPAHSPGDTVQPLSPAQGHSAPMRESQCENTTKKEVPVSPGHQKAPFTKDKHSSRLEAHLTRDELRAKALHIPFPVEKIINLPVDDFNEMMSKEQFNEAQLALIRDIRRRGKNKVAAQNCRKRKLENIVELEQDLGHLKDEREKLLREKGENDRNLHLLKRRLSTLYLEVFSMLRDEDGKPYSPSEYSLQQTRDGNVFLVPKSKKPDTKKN
In short: (§2)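 HO-1 protein in whole-cell lysates (20 μg/lane) of serum-starved RAW264.7 cells after 6 h at 10-50 μM or 50 μM for 1-6 h in serum-free medium, 0.1% DMSO control. Chemiluminescent Western blot; HO-1 densitometry normalized to actin, mean of three experiments.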

[3] = biological target: T1, Nuclear factor erythroid 2-related factor 2 (Mus musculus); experiment: Activation of Nrf2 in mouse RAW264.7 cells assessed as upregulation of HO1 protein expression at 50 uM after 1 to 6 hr by Western blotting analysis; assay type: cell-based; conditions: TDE = time-dependent effect; in short: as §2
[4] = biological target: T1, Nuclear factor erythroid 2-related factor 2 (Mus musculus); experiment: Activation of Nrf2 in mouse RAW264.7 cells assessed as nuclear accumulation at 25 uM after 3 hrs by Western blotting analysis; assay type: cell-based
In short: (§3)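 Serum-starved RAW264.7 cells treated 30 min to 3 h (10-50 μM for 3 h, or 50 μM time course); 0.1% DMSO control, 50 μM quercetin positive control. Cytosolic fraction from hypotonic HEPES pH 7.9 buffer with 0.1% NP-40; nuclear fraction by 420 mM NaCl extraction. 30 μg/lane blotted for Nrf2 and actin; Nrf2/actin densitometry, mean of three experiments.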

[5] = biological target: T1, Nuclear factor erythroid 2-related factor 2 (Mus musculus); experiment: Activation of Nrf2 in mouse RAW264.7 cells assessed as induction of Hmox1 mRNA expression at 50 uM after 6 hrs by real-time PCR analysis in presence of SB203580; assay type: cell-based
In short: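 Pretreatment 30 min with 0.1% DMSO, 15 μM PD98059, 15 μM SB203580 or 30 μM SP600125, then 50 μM agent for 6 h in serum-free medium. Hmox1 mRNA by TaqMan qPCR normalized to Gapdh, given as percent of agent-induced expression; mean ± SD of three experiments.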

[6] = biological target: T1, Nuclear factor erythroid 2-related factor 2 (Mus musculus); experiment: Activation of Nrf2 in mouse RAW264.7 cells assessed as upregulation of HO1 protein expression at 50 uM after 6 hrs by Western blotting analysis; assay type: cell-based; in short: as §2
[7] = biological target: Mitogen-activated protein kinase 9/10 (Mus musculus) (UniProt Q9WTU6+Q61831); experiment: Activation of JNK2/3 in mouse RAW264.7 cells assessed as phosphorylation at 50 uM after 30 mins by Western blotting analysis; assay type: cell-based; in short: as §1
Mitogen-activated protein kinase 9/10 (Mus musculus), sequence (Q61831 whole entry, looked up): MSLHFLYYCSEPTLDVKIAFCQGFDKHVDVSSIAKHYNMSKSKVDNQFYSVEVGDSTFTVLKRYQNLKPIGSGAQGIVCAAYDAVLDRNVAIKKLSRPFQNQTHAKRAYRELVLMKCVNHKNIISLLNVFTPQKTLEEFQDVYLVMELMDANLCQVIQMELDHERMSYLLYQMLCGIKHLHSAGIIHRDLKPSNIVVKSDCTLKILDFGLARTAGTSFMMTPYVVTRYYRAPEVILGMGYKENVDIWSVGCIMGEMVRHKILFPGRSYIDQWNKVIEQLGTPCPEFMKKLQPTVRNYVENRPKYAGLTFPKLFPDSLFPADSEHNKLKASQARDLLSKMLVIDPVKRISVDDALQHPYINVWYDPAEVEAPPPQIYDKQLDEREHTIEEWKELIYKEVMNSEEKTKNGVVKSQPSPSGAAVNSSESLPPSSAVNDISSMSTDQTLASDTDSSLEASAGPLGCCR
Mitogen-activated protein kinase 9/10 (Mus musculus), sequence (Q9WTU6 whole entry, looked up): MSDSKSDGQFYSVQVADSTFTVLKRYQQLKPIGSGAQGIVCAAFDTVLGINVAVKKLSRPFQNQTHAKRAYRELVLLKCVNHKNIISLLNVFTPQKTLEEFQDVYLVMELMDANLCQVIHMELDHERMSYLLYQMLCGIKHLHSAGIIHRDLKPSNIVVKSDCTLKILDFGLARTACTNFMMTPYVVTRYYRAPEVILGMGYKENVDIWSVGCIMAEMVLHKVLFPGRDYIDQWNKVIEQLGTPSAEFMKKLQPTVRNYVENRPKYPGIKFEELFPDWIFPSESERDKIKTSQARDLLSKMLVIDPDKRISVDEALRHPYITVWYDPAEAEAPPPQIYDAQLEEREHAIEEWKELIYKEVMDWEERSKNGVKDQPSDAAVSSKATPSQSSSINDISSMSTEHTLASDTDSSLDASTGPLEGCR

[8] = biological target: T1, Nuclear factor erythroid 2-related factor 2 (Mus musculus); experiment: Activation of Nrf2 in mouse RAW264.7 cells assessed as upregulation of HO1 protein expression at 25 uM after 6 hrs by Western blotting analysis; assay type: cell-based; in short: as §2
RAW264.7 = experiment: Induction of ROS generation in mouse RAW264.7 cells at 25 uM after 2 hrs by flow cytometric analysis; assay type: functional
In short: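 Serum-starved RAW264.7 cells treated 2 h at 10-50 μM; 100 μM TBHP for 30 min as positive control. Medium replaced, cells loaded with 10 μM carboxy-H₂DCFDA for 15 min at 37 °C. Flow cytometry (488 nm excitation, 525 nm emission, 10,000 events) gave percentage of cells with raised ROS; mean ± SD of three experiments.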

[9] = biological target: T1, Nuclear factor erythroid 2-related factor 2 (Mus musculus); experiment: Activation of Nrf2 in mouse RAW264.7 cells assessed as upregulation of HO1 protein expression at 50 uM after 4 hrs by Western blotting analysis relative to untreated control; assay type: cell-based; in short: as §2
[10] = biological target: Mitogen-activated protein kinase 3 (Mus musculus) (UniProt Q63844); experiment: Activation of ERK1 in mouse RAW264.7 cells assessed as phosphorylation at Thr202/Tyr204 at 50 uM after 30 mins by Western blotting analysis; assay type: cell-based
Mitogen-activated protein kinase 3 (Mus musculus), sequence (Q63844 whole entry): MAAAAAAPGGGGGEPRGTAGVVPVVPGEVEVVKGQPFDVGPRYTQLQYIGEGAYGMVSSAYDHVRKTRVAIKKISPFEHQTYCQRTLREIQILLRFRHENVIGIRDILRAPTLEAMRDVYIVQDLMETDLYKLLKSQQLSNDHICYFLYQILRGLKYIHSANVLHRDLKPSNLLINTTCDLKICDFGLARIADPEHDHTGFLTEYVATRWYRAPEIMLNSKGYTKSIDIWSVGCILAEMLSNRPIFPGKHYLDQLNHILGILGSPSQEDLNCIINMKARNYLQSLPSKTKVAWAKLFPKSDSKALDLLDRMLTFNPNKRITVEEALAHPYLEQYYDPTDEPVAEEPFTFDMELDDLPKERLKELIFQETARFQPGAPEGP
In short: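 RAW264.7 cells (passage 5-25) seeded at 1 × 10⁵ cells/cm², serum-starved overnight, then exposed in serum-free medium for 30 min to 3 h; 0.1% DMSO vehicle; 75 ng/mL EGF for 30 min as positive control. Whole-cell lysates (20 μg/lane) on 10% SDS-PAGE, blotted for phospho-ERK1 (Thr202/Tyr204), phospho-ERK2 (Thr185/Tyr187) and total ERK1/2, chemiluminescent detection.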

[11] = biological target: T1, Nuclear factor erythroid 2-related factor 2 (Mus musculus); experiment: Activation of Nrf2 in mouse RAW264.7 cells assessed as upregulation of HO1 protein expression at 50 uM after 1 hrs by Western blotting analysis relative to untreated control; assay type: cell-based; in short: as §2
[12] = biological target: T1, Nuclear factor erythroid 2-related factor 2 (Mus musculus); experiment: Activation of Nrf2 in mouse RAW264.7 cells assessed as cytosolic accumulation at 25 uM after 3 hrs by Western blotting analysis; assay type: cell-based; in short: as §3
[13] = biological target: T1, Nuclear factor erythroid 2-related factor 2 (Mus musculus); experiment: Activation of Nrf2 in mouse RAW264.7 cells assessed as upregulation of HO1 protein expression at 50 uM after 6 hrs by Western blotting analysis relative to untreated control; assay type: cell-based; in short: as §2
[14] = biological target: T1, Nuclear factor erythroid 2-related factor 2 (Mus musculus); experiment: Activation of Nrf2 in mouse RAW264.7 cells assessed as nuclear accumulation at 50 uM after 1 hr by Western blotting analysis; assay type: cell-based; in short: as §3
[15] = biological target: T1, Nuclear factor erythroid 2-related factor 2 (Mus musculus); experiment: Activation of Nrf2 in mouse RAW264.7 cells assessed as upregulation of Hmox1 gene expression at 50 uM after 6 hrs by real-time PCR analysis relative to GAPDH mRNA expression; assay type: cell-based
In short: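 Serum-starved RAW264.7 cells were exposed for 6 h in serum-free medium against a 0.1% DMSO control. Total RNA (2 μg) was reverse-transcribed, then TaqMan qPCR run for Hmox1 and Gapdh over 40 cycles. Crossing points were taken by second-derivative maximum, and fold change calculated by the 2^−ΔΔCT method normalized to Gapdh. Mean ± SD of three experiments.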

**Q.** What does the source list for `O=C(Oc1cc(O)c2c(c1)O[C@H](c1ccc(O)c(O)c1)[C@@H](O)C2=O)c1cc(O)c(O)c(O)c1`?
**A.** Activity [1]: tde; Activity [2]: Dose-dependent effect; Activity [3]: tde; Activity [4]: Active; Activity [5]: inactive; fold change (FC) [6]: 2.3; Activity [7]: Active; fold change (FC) [8]: 1.6; Activity (RAW264.7): 19%; fold change (FC) [9]: 1.6; Activity [10]: Active; fold change (FC) [11]: 1.1; Activity [12]: Active; fold change (FC) [13]: 2.5; Activity [14]: Active; fold change (FC) [15]: 13.4
